Active and inactive are the calls of the source. No cut-off for these calls is given here.
Assays:
Format in all cases: cell-based
[1] = target: Toll-like receptor 3 (Homo sapiens) (UniProt O15455); experiment: Agonist activity at human TLR3 stably expressed in HEK293 cells co-expressing secreted alkaline phosphatase assessed as NF-kappaB induction by liquid handler-assisted reporter gene assay
Summary of the method: (§1)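 HEK293 reporter cells stably co-transfected with the respective human TLR or NOD receptor plus NF-κB/AP-1-driven secreted alkaline phosphatase, kept in selection medium. About 10^5 cells/ml were incubated with graded concentrations of test compound in 384-well format. Supernatant sAP was read colorimetrically at 620 nm with an alkaline phosphatase-specific chromogen in detection medium.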

[2] = target: T1, Toll-like receptor 9 (Homo sapiens) (UniProt Q9NR96); experiment: Agonist activity at human TLR9 stably expressed in HEK293 cells co-expressing secreted alkaline phosphatase assessed as NF-kappaB induction by liquid handler-assisted reporter gene assay; summary of the method: as §1
T1 sequence (whole entry): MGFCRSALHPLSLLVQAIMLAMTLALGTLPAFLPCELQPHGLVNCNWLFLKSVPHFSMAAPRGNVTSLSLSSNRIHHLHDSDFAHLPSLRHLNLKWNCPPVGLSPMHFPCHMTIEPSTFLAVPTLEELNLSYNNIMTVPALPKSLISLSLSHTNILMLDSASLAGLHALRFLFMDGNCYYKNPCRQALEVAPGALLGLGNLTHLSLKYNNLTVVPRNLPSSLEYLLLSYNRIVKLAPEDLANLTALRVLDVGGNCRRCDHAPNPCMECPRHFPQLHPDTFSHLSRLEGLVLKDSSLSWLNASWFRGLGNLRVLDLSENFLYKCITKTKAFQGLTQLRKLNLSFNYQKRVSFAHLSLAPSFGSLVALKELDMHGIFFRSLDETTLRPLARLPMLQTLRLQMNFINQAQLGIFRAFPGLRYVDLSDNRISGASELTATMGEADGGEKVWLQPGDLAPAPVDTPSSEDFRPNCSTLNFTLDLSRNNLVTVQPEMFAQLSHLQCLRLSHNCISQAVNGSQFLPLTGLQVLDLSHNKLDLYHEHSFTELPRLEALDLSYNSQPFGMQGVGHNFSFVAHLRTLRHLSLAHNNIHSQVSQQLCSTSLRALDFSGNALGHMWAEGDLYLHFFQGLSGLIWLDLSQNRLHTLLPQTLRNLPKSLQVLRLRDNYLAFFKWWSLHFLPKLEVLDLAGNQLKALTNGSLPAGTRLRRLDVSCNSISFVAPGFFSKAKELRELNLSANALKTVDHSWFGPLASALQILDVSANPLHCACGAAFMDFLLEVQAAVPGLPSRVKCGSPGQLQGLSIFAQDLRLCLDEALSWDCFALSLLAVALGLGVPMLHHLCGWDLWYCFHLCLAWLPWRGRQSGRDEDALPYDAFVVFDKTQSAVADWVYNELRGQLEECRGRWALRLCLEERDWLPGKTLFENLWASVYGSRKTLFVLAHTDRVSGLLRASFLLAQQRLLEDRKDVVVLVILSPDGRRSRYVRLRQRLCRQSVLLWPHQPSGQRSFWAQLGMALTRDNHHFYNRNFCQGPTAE

[3] = target: T2, Nucleotide-binding oligomerization domain-containing protein 1 (Homo sapiens) (UniProt Q9Y239); experiment: Agonist activity at human NOD1 stably expressed in HEK293 cells co-expressing secreted alkaline phosphatase assessed as NF-kappaB induction by liquid handler-assisted reporter gene assay; summary of the method: as §1
T2 sequence (whole entry): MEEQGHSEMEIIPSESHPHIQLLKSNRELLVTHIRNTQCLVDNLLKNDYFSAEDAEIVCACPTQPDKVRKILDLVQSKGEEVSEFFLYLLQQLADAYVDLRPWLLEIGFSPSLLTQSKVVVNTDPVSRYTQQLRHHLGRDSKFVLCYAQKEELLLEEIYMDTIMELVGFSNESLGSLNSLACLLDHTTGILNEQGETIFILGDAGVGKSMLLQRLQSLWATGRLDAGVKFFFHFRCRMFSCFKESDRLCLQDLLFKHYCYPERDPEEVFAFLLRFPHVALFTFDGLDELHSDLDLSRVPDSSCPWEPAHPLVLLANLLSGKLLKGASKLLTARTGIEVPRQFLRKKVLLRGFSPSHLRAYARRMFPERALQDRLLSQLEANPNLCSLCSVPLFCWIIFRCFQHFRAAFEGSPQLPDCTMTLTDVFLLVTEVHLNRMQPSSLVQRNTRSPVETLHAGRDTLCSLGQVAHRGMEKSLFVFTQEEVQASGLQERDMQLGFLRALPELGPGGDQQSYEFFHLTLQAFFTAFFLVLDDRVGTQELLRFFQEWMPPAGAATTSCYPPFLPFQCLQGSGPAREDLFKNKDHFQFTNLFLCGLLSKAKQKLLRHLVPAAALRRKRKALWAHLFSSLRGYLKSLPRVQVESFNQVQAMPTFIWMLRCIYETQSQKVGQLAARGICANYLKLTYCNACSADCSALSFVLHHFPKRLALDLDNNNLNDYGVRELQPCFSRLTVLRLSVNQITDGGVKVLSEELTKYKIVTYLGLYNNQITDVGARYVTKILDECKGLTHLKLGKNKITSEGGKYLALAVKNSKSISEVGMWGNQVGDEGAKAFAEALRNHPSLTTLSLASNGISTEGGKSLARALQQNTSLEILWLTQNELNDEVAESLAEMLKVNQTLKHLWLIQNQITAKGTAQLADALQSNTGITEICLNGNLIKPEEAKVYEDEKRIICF

[4] = target: Nucleotide-binding oligomerization domain-containing protein 2 (Homo sapiens, UniProt Q9HC29); experiment: Agonist activity at human NOD2 stably expressed in HEK293 cells co-expressing secreted alkaline phosphatase assessed as NF-kappaB induction by liquid handler-assisted reporter gene assay; summary of the method: as §1
Nucleotide-binding oligomerization domain-containing protein 2, sequence (Q9HC29 whole entry, the tested form may be a part): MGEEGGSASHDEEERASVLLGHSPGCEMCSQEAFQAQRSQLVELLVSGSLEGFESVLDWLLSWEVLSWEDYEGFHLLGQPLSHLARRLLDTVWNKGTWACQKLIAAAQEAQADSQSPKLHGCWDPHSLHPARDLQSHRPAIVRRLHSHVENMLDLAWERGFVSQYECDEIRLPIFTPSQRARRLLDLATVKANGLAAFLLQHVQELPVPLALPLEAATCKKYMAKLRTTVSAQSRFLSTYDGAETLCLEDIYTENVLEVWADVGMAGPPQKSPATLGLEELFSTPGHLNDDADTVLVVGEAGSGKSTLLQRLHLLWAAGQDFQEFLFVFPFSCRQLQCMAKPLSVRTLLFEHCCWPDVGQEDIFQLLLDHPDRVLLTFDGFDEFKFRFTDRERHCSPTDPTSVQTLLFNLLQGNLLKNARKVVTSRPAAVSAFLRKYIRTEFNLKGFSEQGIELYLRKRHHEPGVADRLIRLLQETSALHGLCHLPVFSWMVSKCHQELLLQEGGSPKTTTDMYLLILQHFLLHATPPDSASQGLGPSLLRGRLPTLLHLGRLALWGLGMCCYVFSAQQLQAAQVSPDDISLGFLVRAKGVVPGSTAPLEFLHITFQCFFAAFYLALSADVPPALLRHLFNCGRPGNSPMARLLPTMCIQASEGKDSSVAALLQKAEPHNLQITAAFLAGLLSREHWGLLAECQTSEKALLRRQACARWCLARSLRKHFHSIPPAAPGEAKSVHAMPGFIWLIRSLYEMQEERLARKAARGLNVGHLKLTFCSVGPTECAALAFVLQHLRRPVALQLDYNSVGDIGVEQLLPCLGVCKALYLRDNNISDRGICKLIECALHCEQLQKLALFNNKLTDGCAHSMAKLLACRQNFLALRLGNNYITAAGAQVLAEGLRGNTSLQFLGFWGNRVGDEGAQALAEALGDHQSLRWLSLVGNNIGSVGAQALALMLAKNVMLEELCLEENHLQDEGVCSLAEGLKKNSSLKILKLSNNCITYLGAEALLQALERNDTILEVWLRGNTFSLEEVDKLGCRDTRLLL

Toll-like receptor 3 (Homo sapiens), sequence (O15455 whole entry): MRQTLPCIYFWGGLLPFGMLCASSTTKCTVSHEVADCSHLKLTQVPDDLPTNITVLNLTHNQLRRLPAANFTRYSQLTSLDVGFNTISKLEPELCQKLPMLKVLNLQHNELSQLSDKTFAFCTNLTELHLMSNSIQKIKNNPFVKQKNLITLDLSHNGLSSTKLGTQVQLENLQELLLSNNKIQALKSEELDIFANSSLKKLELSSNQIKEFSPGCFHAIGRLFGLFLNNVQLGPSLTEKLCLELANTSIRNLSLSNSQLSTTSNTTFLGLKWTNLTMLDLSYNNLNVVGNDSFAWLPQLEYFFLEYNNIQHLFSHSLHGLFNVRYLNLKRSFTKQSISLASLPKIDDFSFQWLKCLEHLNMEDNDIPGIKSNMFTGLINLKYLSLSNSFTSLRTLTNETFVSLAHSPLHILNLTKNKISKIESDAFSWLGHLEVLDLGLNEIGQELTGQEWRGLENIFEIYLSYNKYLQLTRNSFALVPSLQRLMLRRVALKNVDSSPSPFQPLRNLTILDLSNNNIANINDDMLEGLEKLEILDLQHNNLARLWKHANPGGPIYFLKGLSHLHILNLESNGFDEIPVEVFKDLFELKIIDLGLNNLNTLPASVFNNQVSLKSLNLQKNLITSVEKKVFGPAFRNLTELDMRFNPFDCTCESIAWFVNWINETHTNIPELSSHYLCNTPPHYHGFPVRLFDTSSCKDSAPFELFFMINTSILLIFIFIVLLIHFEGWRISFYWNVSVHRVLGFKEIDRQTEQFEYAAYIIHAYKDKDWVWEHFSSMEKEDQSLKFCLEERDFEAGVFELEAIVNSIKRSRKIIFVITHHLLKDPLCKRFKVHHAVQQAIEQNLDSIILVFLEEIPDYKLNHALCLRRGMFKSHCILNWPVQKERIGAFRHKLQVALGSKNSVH

Row | Activity [1] | Activity [2] | Activity [3] | Activity [4] | SMILES
1 | inactive | inactive | inactive | inactive | CCCCCn1c(N)nc2ncccc21
2 | inactive | inactive | inactive | inactive | CCCCCn1c(N)nc2c(Cl)cccc21
3 | inactive | inactive | inactive | inactive | CCCCCn1c(N)nc2ccc3ccccc3c21
4 | inactive | inactive | inactive | inactive | CCCCCn1c(N)nc2c(C)cccc21
5 | inactive | inactive | inactive | inactive | CCCCC1C(N)=Nc2ccccc21.Cl (centres undefined)
6 | inactive | inactive | inactive | inactive | CCCCCn1c(N)nc2c(F)cccc21
7 | inactive | inactive | inactive | inactive | CCCCCn1c(N)nc2c([N+](=O)[O-])cccc21
8 | inactive | inactive | inactive | inactive | CCCCCn1c(N)nc2ccncc21
9 | inactive | inactive | inactive | inactive | CCCCC1(O)C(N)=Nc2ccccc21 (centres undefined)
10 | inactive | inactive | inactive | inactive | CCCCCn1c(NC(C)=O)nc2ccccc21
11 | inactive | inactive | inactive | inactive | CCCCOC(=O)n1c(N)nc2ccccc21
12 | inactive | inactive | inactive | inactive | CCCCCn1c(N)nc2c(-c3ccccc3)cccc21
13 | inactive | inactive | inactive | inactive | CCCCCn1c(N)nc2c(Cc3ccccc3)cccc21
14 | inactive | inactive | inactive | inactive | CCCCCn1c(N)nc2c(C(F)(F)F)cccc21
15 | inactive | inactive | inactive | inactive | CCCCCn1c(N)nc2c(Br)cccc21
16 | inactive | inactive | inactive | inactive | CCCCCn1c(N)nc2cccnc21
17 | inactive | inactive | inactive | inactive | CCCCCn1c(N)nc2c(OCc3ccccc3)cccc21
18 | inactive | inactive | inactive | inactive | CCCCCn1c(N)nc2cnccc21
19 | inactive | inactive | inactive | inactive | NCc1cccc(Cn2c(N)nc3ccccc32)c1
20 | inactive | inactive | inactive | inactive | CCCCCn1c(N)nc2cc3ccccc3cc21
21 | inactive | inactive | inactive | inactive | Nc1nc2ccccc2n1Cc1ccccc1

Source: ChEMBL document CHEMBL3352666, “Human Toll-like receptor 8-selective agonistic activities in 1-alkyl-1H-benzimidazol-2-amines” (J Med Chem, 2014)
